According to PMC12744307 (ACS infectious diseases, 2023):
Values after ≈ are worked out from the molar mass of the structure shown. Where two headings read alike, the source gives them in different places. Ends that are not written are not given here.

How the values were obtained:
[1] = Effect of MHB dilution on antimicrobial activity of a panel of antibiotics; format: cell-based; details: MHB from 100% to 12.5% (Figure S2)
S. aureus USA300 = experiment: microbe, parasite or virus in culture; format: cell-based, Staphylococcus aureus; details: for MIC: Staphylococcus aureus
E. coli membrane = experiment: Membrane permeabilization; format: cell-based, Escherichia coli; details: Figure S4A
[2] = tested on: preformed biofilms of S. aureus USA300 LAC; experiment: Disruption of preformed biofilms; format: cell-based, Staphylococcus aureus; details: 100% MHB, 24 h treatment, XTT
How it was run: (§1)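 Biofilms grown from an exponential-phase culture (OD600 ~0.4) for 24 h at 37°C in TSB, then washed with PBS to remove planktonic cells. Treated with peptide in MHB (different strengths) for 24 h at 37°C. Live cells measured with XTT in TSB (2 h, 37°C, A450), blanked on medium with XTT. Results given as % of water-treated biofilm, mean ± SD, one-way ANOVA.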

[3] = tested on: preformed biofilms of E. coli E423–17; experiment: Disruption of preformed biofilms; format: cell-based, Escherichia coli
How it was run: as §1

E. coli E423–17 = format: cell-based, Escherichia coli
S. aureus USA300 LAC = format: cell-based, Staphylococcus aureus; details: 17 passages at sub-MIC, MHB
P. aeruginosa 152 = format: cell-based, Pseudomonas aeruginosa
A. baumannii B28–16 = format: cell-based, Acinetobacter baumannii
[4] = tested on: S. aureus USA300 membrane; experiment: Membrane depolarization; format: cell-based, Staphylococcus aureus; details: peptide up to 2× MIC; Triton X-100 0.1% (Figure 5C)
How it was run: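 Exponential-phase MRSA USA300 grown in TSB, washed, and resuspended in 2 volumes of PBS with 25 mM glucose. Energised for 15 min at 37°C, then given 500 nM (final) DiBAC4(3). Baseline fluorescence (ex 485/em 520 nm) read for 20 min; peptide then added and reading continued for 40 min. Triton X-100 (0.1%) was the positive control.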

[5] = MRSA|USA300, read-out: Antimicrobial activity (MIC), MRSA in MHB, 10% human serum
[6] = MRSA|USA300, read-out: Antimicrobial activity (MIC), MRSA in MHB, NaCl (150 mM)
[7] = MRSA|USA300, pH 6.3, read-out: Antimicrobial activity (MIC), MRSA in MHB, pH 6.3
[8] = MRSA|USA300, pH 7.2, read-out: Antimicrobial activity (MIC), MRSA in MHB, pH 7.2

NCC[C@H](O)C(=O)N[C@@H]1C[C@H](N)[C@@H](O[C@H]2O[C@H](CN)[C@@H](O)[C@H](O)[C@H]2O)[C@H](O)[C@H]1O[C@H]1O[C@H](CO)[C@@H](O)[C@H](N)[C@H]1O [Amikacin]
Change in MIC with the dilution of MHB [1]: small changes in MIC values | MIC (S. aureus USA300; [5]): 32 µM (≈ 18.7 µg/mL) | MIC (S. aureus USA300; [6]): 32 µM (≈ 18.7 µg/mL)

CCCCCCCCCC(=O)N[C@@H](Cc1c[nH]c2ccccc12)C(=O)N[C@H](CC(N)=O)C(=O)N[C@@H](CC(=O)O)C(=O)N[C@@H]1C(=O)NCC(=O)N[C@@H](CCCN)C(=O)N[C@@H](CC(=O)O)C(=O)N[C@H](C)C(=O)N[C@@H](CC(=O)O)C(=O)NCC(=O)N[C@H](CO)C(=O)N[C@@H]([C@H](C)CC(=O)O)C(=O)N[C@@H](CC(=O)c2ccccc2N)C(=O)O[C@@H]1C [Daptomycin]
Antimicrobial activity (MIC) (S. aureus USA300; USA300): 1 µM | Antimicrobial activity (MIC) (S. aureus USA300; USA300, pH 6.3): 1 µM | Antimicrobial activity (MIC) (S. aureus USA300; USA300, pH 7.2): 1 µM

CNC(C)C1CCC(N)C(OC2C(N)CC(N)C(OC3OCC(C)(O)C(NC)C3O)C2O)O1 (centres unmarked) [Gentamicin]
MIC (S. aureus USA300; [7]): 1 to 2 µM (≈ 0.478 to 0.955 µg/mL) | MIC (S. aureus USA300; [8]): 0.5 µM (≈ 0.239 µg/mL) | MIC (S. aureus USA300; [5]): 0.5 to 1 µM (≈ 0.239 to 0.478 µg/mL) | MIC (S. aureus USA300; [6]): 1 µM (≈ 0.478 µg/mL) | Membrane permeation (PI fluorescence) (E. coli membrane): did not permeate the E. coli membrane

CC[C@H](C)[C@H](NC(=O)[C@H](CCCCN)NC(=O)[C@H](CCC(=O)O)NC(=O)[C@H](CCCCN)NC(=O)[C@H](CO)NC(=O)[C@H](CCCCN)NC(=O)[C@H](CCCNC(=N)N)NC(=O)[C@H](Cc1ccccc1)NC(=O)[C@H](Cc1ccccc1)NC(=O)[C@H](CC(=O)O)NC(=O)CNC(=O)[C@H](CC(C)C)NC(=O)[C@@H](N)CC(C)C)C(=O)NCC(=O)N[C@@H](CCCCN)C(=O)N[C@@H](CCC(=O)O)C(=O)N[C@@H](Cc1ccccc1)C(=O)N[C@@H](CCCCN)C(=O)N[C@@H](CCCNC(=N)N)C(=O)N[C@H](C(=O)N[C@H](C(=O)N[C@@H](CCC(N)=O)C(=O)N[C@@H](CCCNC(=N)N)C(=O)N[C@H](C(=O)N[C@@H](CCCCN)C(=O)N[C@@H](CC(=O)O)C(=O)N[C@@H](Cc1ccccc1)C(=O)N[C@@H](CC(C)C)C(=O)N[C@@H](CCCNC(=N)N)C(=O)N[C@@H](CC(N)=O)C(=O)N[C@@H](CC(C)C)C(=O)N[C@H](C(=O)N1CCC[C@H]1C(=O)N[C@@H](CCCNC(=N)N)C(=O)N[C@H](C(=O)N[C@@H](CCC(=O)O)C(=O)N[C@@H](CO)C(=O)O)[C@@H](C)O)C(C)C)[C@@H](C)CC)C(C)C)[C@@H](C)CC [LL-37]
Antibiofilm activity against 24 h preformed biofilms [2]: essentially no antibiofilm activity | Effect on biofilms with increase in peptide concentration ([3]; 12.5% MHB (Figure S1)): dose-dependent antibiofilm effect is clear | Effect on biofilms with increase in peptide concentration ([3]; 100% MHB (Figure S1)): subtle effect | Activity (MIC), screen of LL-37 fragments (E. coli E423–17; 100% MHB, rich media (Figure 3)): active | Antimicrobial activity (MIC) in cell culturing media (E. coli E423–17; RPMI and DMEM media (Table S2)): remained active | Activity (MIC), screen of LL-37 fragments (S. aureus USA300; 12.5% MHB (Figure 3)): became active | Activity (MIC), screen of LL-37 fragments (S. aureus USA300; 100% MHB (Figure 3)): did not display any activity | Antimicrobial activity (MIC) in cell culturing media (S. aureus USA300; RPMI and DMEM media (Table S2)): remained active

CC(=O)NC[C@H]1CN(c2ccc(N3CCOCC3)c(F)c2)C(=O)O1 [Linezolid]
Change in MIC with the dilution of MHB [1]: essentially no changes in antibacterial activity | MIC (S. aureus USA300; [7]): 8 µM (≈ 2.7 µg/mL) | MIC (S. aureus USA300; [8]): 8 µM (≈ 2.7 µg/mL) | MIC (S. aureus USA300; [5]): 8 µM (≈ 2.7 µg/mL)

C/C(=C\C(=O)OCCCCCCCCC(=O)O)C[C@@H]1OC[C@H](C[C@@H]2O[C@H]2[C@@H](C)[C@H](C)O)[C@@H](O)[C@H]1O [Muporicin]
Change in MIC with the dilution of MHB [1]: essentially no changes in antibacterial activity | Antimicrobial activity (MIC) (S. aureus USA300; MRSA in MHB, 10% human serum): 4 µM | Antimicrobial activity (MIC) (S. aureus USA300; MRSA in MHB, 20% human serum): 4 µM | Antimicrobial activity (MIC) (S. aureus USA300; MRSA in MHB, NaCl (150 mM)): 1 µM | Antimicrobial activity (MIC) (S. aureus USA300; MRSA in MHB, pH 6.3): 0.5 µM | Antimicrobial activity (MIC) (S. aureus USA300; MRSA in MHB, pH 7.2): 1 µM

CCOc1ccc2ccccc2c1C(=O)N[C@@H]1C(=O)N2[C@@H]1SC(C)(C)[C@@H]2C(=O)O [Nafcillin]
Fold increase of MIC after multiple passages (S. aureus USA300 LAC): 32 fold | Change in MIC with the dilution of MHB [1]: small changes in MIC values | MIC (S. aureus USA300; [5]): 16 µM (≈ 6.63 µg/mL) | MIC (S. aureus USA300; [6]): 32 µM (≈ 13.3 µg/mL)

NC[C@H]1O[C@H](O[C@H]2[C@H](O)[C@@H](O[C@H]3O[C@H](CO)[C@@H](O)[C@H](N)[C@H]3O)[C@H](N)C[C@@H]2N)[C@H](N)C[C@@H]1O [Tobramycin]
Change in MIC with the dilution of MHB [1]: essentially no changes in antibacterial activity | MIC (S. aureus USA300; [6]): 4 µM (≈ 1.87 µg/mL)

CN[C@H](CC(C)C)C(=O)N[C@H]1C(=O)N[C@@H](CC(N)=O)C(=O)N[C@H]2C(=O)N[C@H]3C(=O)N[C@H](C(=O)N[C@H](C(=O)O)c4cc(O)cc(O)c4-c4cc3ccc4O)[C@H](O)c3ccc(c(Cl)c3)Oc3cc2cc(c3O[C@@H]2O[C@H](CO)[C@@H](O)[C@H](O)[C@H]2O[C@H]2C[C@](C)(N)[C@H](O)[C@H](C)O2)Oc2ccc(cc2Cl)[C@H]1O [Vancomycin]
Change in MIC with the dilution of MHB [1]: essentially no changes in antibacterial activity | MIC (S. aureus USA300; [7]): 0.5 µM (≈ 0.725 µg/mL) | MIC (S. aureus USA300; [8]): 0.5 µM (≈ 0.725 µg/mL) | MIC (S. aureus USA300; [5]): 0.5 µM (≈ 0.725 µg/mL) | MIC (S. aureus USA300; [6]): 0.5 to 1 µM (≈ 0.725 to 1.45 µg/mL)

KEKIGKEFKR-NH2 (C-terminus assumed) [KE-10]
Antimicrobial activity (MIC) in cell culturing media (S. aureus USA300; USA300): > 64 µM

KRIVQRIK-NH2 [W538]
Activity (MIC), P. aeruginosa (P. aeruginosa 152): >32 µM | Activity (MIC), screen of LL-37 fragments (E. coli E423–17; E423–17): 8 µM

KRIWQRIK-NH2 [W539]
Activity (MIC), P. aeruginosa (P. aeruginosa 152): >32 µM

KRIWQRWK-NH2 [W540]
Activity (MIC), P. aeruginosa (P. aeruginosa 152): >32 µM | Toxicity to HaCaT cells (viability) (human skin HaCaT cells): more toxic than other peptides

KRWWQRWK-NH2 [W541]
Activity (MIC), P. aeruginosa (P. aeruginosa 152): >32 µM | Activity (MIC), E. coli (E. coli E423–17; E423–17): 8 µM

KRWWQWWK-NH2 [W542]
Activity (MIC), P. aeruginosa (P. aeruginosa 152): 4 to 8 µM | Activity (MIC), A. baumannii (A. baumannii B28–16): 32 µM | Activity (MIC), E. coli (E. coli E423–17; E423–17): 4 µM | Activity (MIC), S. aureus (S. aureus USA300; USA300): 8 µM

RIKDFLRNLV-NH2 (C-terminus assumed) [RIK-10]
Activity (MIC), screen of LL-37 fragments (E. coli E423–17; E423–17): 16 µM | Antimicrobial activity (MIC) in DMEM (E. coli E423–17; E423–17): 8 µM | Antimicrobial activity in RPMI (E. coli E423–17; RPMI (Table S2)): poor activity | Activity (MIC), screen of LL-37 fragments (S. aureus USA300; 12.5% MHB (Figure 3)): became active | Antimicrobial activity (MIC) in cell culturing media (S. aureus USA300; RPMI and DMEM media (Table S2)): poor activity

RRWWRWWL-NH2 [W544]
Activity (MIC), P. aeruginosa (P. aeruginosa 152): 4 µM | Activity (MIC), E. coli (E. coli E423–17; E423–17): 4 µM | Activity (MIC), S. aureus (S. aureus USA300; USA300): 4 µM | Toxicity to HaCaT cells (viability) (human skin HaCaT cells): more toxic than other peptides

RRWWRWWR-NH2 [W543]
Activity (MIC), P. aeruginosa (P. aeruginosa 152): 8 µM | Activity (MIC), E. coli (E. coli E423–17; E423–17): 8 µM | Antimicrobial activity (MIC) (S. aureus USA300; USA300): 8 µM | Antimicrobial activity (MIC) (S. aureus USA300; USA300, pH 7.2): 8 µM | Toxicity to HaCaT cells (viability) (human skin HaCaT cells): least toxic

Triton X-100
Membrane depolarization [4]: strong membrane depolarization

colistin
Membrane permeation (PI fluorescence) (E. coli membrane): powerful membrane permeator
